High-throughput results deposited in PubChem BioAssay by Broad Institute.
This excerpt belongs to a sample that is enriched for hits.
T cruzi growth-1: inhibitors of T. cruzi proliferation | T. cruzi beta-gal in NIH3T3, GalScreen luminescence, 90 h | inhibition, % at 8.34 µM | 77,000 tested, 5.9% active | AID 624255;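 active means mean inhibition above about 93%, with at least 55% of replicates each passing it, limit read from the data, passing the limit was not always enough; inconclusive means only one of those two conditions holds; inactive means neither condition holds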
IDH1 mut inh: blocks human IDH1 R132H reductase activity. diaphorase/resazurin fluorescence, 60 min. O75874. inhibition, % at 10 µM. 70,000 tested, 0.18% active; in the data active means inhibition above about 34%; inconclusive means no clear call, values can overlap the other calls; inactive means below about 11%;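 further: 0% = DMSO and 100% = no enzyme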
KDM4C inh: KDM4C (human) demethylase inhibition; GST-KDM4C 2-372, H3K9me3 peptide, LANCE TR-FRET; inhibition, % at 12.5 µM; AID 720574; 96,000 tested, 0.15% active; Q9H3R0;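 active means mean replicate inhibition above about 25%, with at least 55% of replicates also reaching it, limit read from the data, passing the limit was not always enough; inconclusive means only one of those two conditions met; inactive means neither condition met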
Target sequence (Q9H3R0 2-372 limits assumed): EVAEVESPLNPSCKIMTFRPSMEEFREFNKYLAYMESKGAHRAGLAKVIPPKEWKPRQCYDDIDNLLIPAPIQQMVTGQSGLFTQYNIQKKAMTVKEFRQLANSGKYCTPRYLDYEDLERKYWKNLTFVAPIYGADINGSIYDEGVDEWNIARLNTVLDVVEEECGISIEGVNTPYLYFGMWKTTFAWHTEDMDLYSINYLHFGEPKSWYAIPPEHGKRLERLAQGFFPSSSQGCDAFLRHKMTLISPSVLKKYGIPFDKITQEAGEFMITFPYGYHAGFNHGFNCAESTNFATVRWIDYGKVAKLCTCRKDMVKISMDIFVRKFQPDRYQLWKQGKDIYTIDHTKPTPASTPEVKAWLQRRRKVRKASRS
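System – N-terminal GST-fused human GASC-1 (KDM4C) fragment, residues 2-372 · Input – enzyme final amount 10 nM · Technique – LANCE TR-FRET, Eu antibody, ULight-streptavidin, EDTA, ex 340 nm, em 618/671 nm · Medium – HEPES buffer, pH 7.5, plus ascorbate · Incubation – enzyme reaction 30 min, then detection 60 min, both room temperature · Reagent – H3K9me3 peptide with Fe(II)/2OG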
T cruzi growth-2: inhibitors of T. cruzi proliferation; shares compounds with T cruzi growth-1; T. cruzi beta-gal in NIH3T3, GalScreen luminescence, 90 h; inhibition, % at 8.35 µM; 5,600 tested, 72% active; AID 651739;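 active means mean replicate inhibition above about 95% and at least 55% of replicates individually reaching it, limit read from the data; inconclusive means only one of the two criteria is met; inactive means neither criterion is met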
T cruzi growth-3: blocks T. cruzi growth in NIH3T3 host cells | shares compounds with T cruzi growth-1 | T. cruzi beta-gal in NIH3T3, GalScreen luminescence, 90 h | inhibition, % at 2.09 µM | 5,600 tested, 21% active;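 active means mean inhibition above about 95%, with at least 55% of replicates also reaching it, limit read from the data; inconclusive means meets just one of the two conditions; inactive means meets neither condition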;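 further: plate controls were neutral control median for no effect and positive control median for full effect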
3T3 cytotox: kills mouse NIH/3T3 fibroblasts. 5,600 tested, 14% active. shares compounds with T cruzi growth-1. NIH/3T3 viability, CellTiter-Glo ATP luminescence, 90 h. cytotoxicity (signal decrease), % at 8.35 µM;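 active means mean signal decrease across replicates above about 35% based on untreated-well scatter, with enough replicates individually passing, limit read from the data; inconclusive means no rule stated though some were filed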;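 further: 0% = median of neutral control wells and 100% = median of positive control wells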
3T3 cytotox 2: cytotoxicity in mouse NIH/3T3 fibroblasts. shares compounds with T cruzi growth-1. NIH/3T3 viability, CellTiter-Glo ATP luminescence, 90 h. inhibition, % at 24.9 µM. 5,600 tested, 56% active. AID 651744;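 active means mean loss of cell viability signal at or above a set limit, and enough replicates individually reaching it; inconclusive means meets only the mean limit or only the replicate share; inactive means meets neither condition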;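 further: 0% = median of neutral control wells and 100% = median of positive control wells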
* = called active by the depositor.

Results for C[C@H](CO)N1C[C@H](C)[C@@H](CN(C)Cc2ccc(F)cc2)Oc2cc(C#CC(C)(C)O)ccc2S1(=O)=O ?
IDH1 mut inh: -1; KDM4C inh: 0

Results for COc1ccc(CN(C)C[C@H]2OCCCC[C@@H](C)Oc3ccc(NC(=O)Nc4ccccc4)cc3C(=O)N([C@H](C)CO)C[C@H]2C)cc1 ?
T cruzi growth-1: 115; IDH1 mut inh: 2; KDM4C inh: -2

What do the screens show for `C[C@@H]1CN([C@H](C)CO)S(=O)(=O)c2ccc(C#CC3CC3)cc2O[C@H]1CN(C)C(=O)c1ccccc1`?
T cruzi growth-1: 87; IDH1 mut inh: 1; KDM4C inh: 1

How did Cc1ccc(S(=O)(=O)Nc2ccc3c(c2)C(=O)N([C@H](C)CO)C[C@H](C)[C@H](CN(C)C(=O)Nc2cccc4ccccc24)OCCCC[C@H](C)O3)cc1 do in these assays?
T cruzi growth-1: 92; KDM4C inh: 0

What do the screens show for `C[C@@H]1CCCCO[C@@H](CN(C)Cc2ccc(Cl)c(Cl)c2)[C@@H](C)CN([C@@H](C)CO)C(=O)c2cc(NC(=O)Cc3ccccc3)ccc2O1`?
T cruzi growth-1: 98*; IDH1 mut inh: 0; KDM4C inh: 1; T cruzi growth-2: 106*; T cruzi growth-3: 76; 3T3 cytotox: -7; 3T3 cytotox 2: -14

Results for O=C(Nc1cccc(F)c1)N1CCCCN2[C@H](CO)[C@H](c3ccc(C#Cc4ccccc4)cc3)[C@@H]2C1 ?
T cruzi growth-1: 68; KDM4C inh: -1

How did O=C(Nc1cccc2ccccc12)C1CCCN1S(=O)(=O)c1ccccc1 (stereo not given) do in these assays?
IDH1 mut inh: -1

What do the screens show for `CCS(=O)(=O)N1CCCCN2[C@H](CO)[C@@H](c3ccc(-c4cccc(C#N)c4)cc3)[C@H]2C1`?
T cruzi growth-1: 71; KDM4C inh: -2

How did Cc1ccccc1-c1ccc([C@H]2[C@H](CO)N3CCCCN(C(=O)Nc4ccc(F)cc4)C[C@@H]23)cc1 do in these assays?
T cruzi growth-1: 109*; KDM4C inh: -1; T cruzi growth-2: 96*; T cruzi growth-3: 88; 3T3 cytotox: 42*; 3T3 cytotox 2: 106*

Results for C[C@@H]1CCCCO[C@@H](CN(C)Cc2ccccc2)[C@@H](C)CN([C@H](C)CO)C(=O)c2cc(NC(=O)Nc3ccc(F)cc3)ccc2O1 ?
T cruzi growth-1: 101*; KDM4C inh: 0; T cruzi growth-2: 107*; T cruzi growth-3: 56; 3T3 cytotox: 12; 3T3 cytotox 2: 14

How did Cc1cc(Cl)c(S(=O)(=O)Nc2cccc(Br)c2)cc1OCC(N)=O do in these assays?
IDH1 mut inh: 0

What do the screens show for `COC(=O)c1cc(NC(=O)CN(c2cc(C)cc(C)c2)S(C)(=O)=O)ccc1Cl`?
IDH1 mut inh: 1

Results for C[C@H]1CCCCO[C@H](CN(C)Cc2ccc(Cl)c(Cl)c2)[C@@H](C)CN([C@@H](C)CO)C(=O)c2cc(NC(=O)Nc3ccccc3)ccc2O1 ?
T cruzi growth-1: 69; KDM4C inh: -2

Results for COc1ccccc1CC(=O)Nc1ccc(-c2nnc(-c3ccccc3)o2)cc1 ?
IDH1 mut inh: 0

How did C[C@@H]1CCCCO[C@H](CN(C)Cc2ccc(Cl)c(Cl)c2)[C@H](C)CN([C@@H](C)CO)C(=O)c2cc(NC(=O)Nc3ccc4c(c3)OCO4)ccc2O1 do in these assays?
T cruzi growth-1: 101*; IDH1 mut inh: 1; KDM4C inh: -2; T cruzi growth-2: 96*; T cruzi growth-3: 117*; 3T3 cytotox: 19; 3T3 cytotox 2: -1

How did CN(C)C(=O)c1cccc(-c2ccc([C@H]3[C@@H](CO)N4CCCCN(C(=O)C5CCCC5)C[C@H]34)cc2)c1 do in these assays?
T cruzi growth-1: 103*; T cruzi growth-2: 98*; T cruzi growth-3: 92; 3T3 cytotox: 3; 3T3 cytotox 2: -3

How did Cc1ccc(S(=O)(=O)N(C)C[C@@H]2Oc3cc(C#CC4CCCC4)ccc3S(=O)(=O)N([C@H](C)CO)C[C@@H]2C)cc1 do in these assays?
T cruzi growth-1: 125*; IDH1 mut inh: 0; KDM4C inh: 0; T cruzi growth-2: 89; T cruzi growth-3: 103*; 3T3 cytotox: 7; 3T3 cytotox 2: 4

Results for COc1ccccc1NC(=O)N1C[C@H](O)COC[C@H]2O[C@H](CC(=O)NCCc3ccncc3)CC[C@@H]21 ?
T cruzi growth-1: inconclusive; KDM4C inh: -1; T cruzi growth-2: 36; T cruzi growth-3: -3; 3T3 cytotox: -1; 3T3 cytotox 2: -1
